Read-outs that look alike come from different tables or passages of the source.
Legend:
[1] = METH alone, no antibody; ref Riviere et al.[21]; cited from earlier work
[2] = Modified radioimmunoassay; assay type: binding; conditions: modified RIA, [3H]-METH tracer, complete inhibition curve
[3] = Prediction of human elimination half-life from rat values; set-up: species or system humans; conditions: extrapolated from rat: human ClT about one-third of rat, similar Vdss
[4] = METH pharmacokinetics in rats after anti-METH mAb treatment; assay type: in vivo, Male, Sprague Dawley rats; conditions: rat
How it was run: (§1)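 Male Sprague Dawley rats (n = 12/group), housed individually, got a single IV antibody dose via tail vein over about 2 min. The dose was ultracentrifuged (~100,000 g, 1 h, 5 °C) and diluted in PBS (15 mM sodium phosphate, 150 mM NaCl). METH 1 mg/kg (in 0.9% NaCl) or saline was given SC 24 h later. Six tail-vein samples were drawn over 3 wk. Non-compartmental sparse-sampling analysis used mean concentration per time point: ClT = D/AUC, Vdss = D·AUMC/AUC², […].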

[5] = GLP in vivo rat toxicology study
[6] = Isothermal titration calorimetry; assay type: binding
How it was run: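 For isothermal titration calorimetry, 86 μM METH was titrated into 5 μM antibody at 307 rpm. Each run had 28 injections of 10 μL, spaced 200 s, at 37 °C in PBS pH 6.5. A one-site model gave N, ΔH, ΔS and the association constant (the reciprocal of KD). Activity was derived from N and molecular weights, with 2.07 μg METH/mg mAb taken as 100% active.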

[7] = GLP human tissue cross-reactivity study; conditions: human tissues, results not shown
[8] = assay type: in vivo, Male, Sprague Dawley rats; conditions: rats, single antibody dose, throughout the study
How it was run: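 Body weights and general health observations were recorded for each rat throughout the 3-week study after the single IV antibody dose and 24-h SC challenge. Body weight and hematocrit are given as mean ± standard deviation.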

[9] = Ch-mAb7F9 pharmacokinetics in rats; assay type: in vivo, Male, Sprague Dawley rats; conditions: for ClT / Vdss / t1/2λz: rat
How it was run: as §1

[10] = Preliminary surface plasmon resonance study of on-off rates; assay type: binding; conditions: data not shown
[11] = ch-mAb7F9 15 mg/kg IV, saline challenge
[12] = ch-mAb7F9 15 mg/kg IV, with METH 1 mg/kg SC 24 h later
[13] = ch-mAb7F9 150 mg/kg IV, saline challenge
[14] = ch-mAb7F9 150 mg/kg IV, with METH 1 mg/kg SC 24 h later

In the case of (+)-methamphetamine, the “METH ClT” value [1] is given as 181400 mL/day/kg, the “METH Vdss” value [1] is given as 9 L/kg and the “METH t1/2λz” value [1] is given as 1.1 h.

B1: ch-mAb7F9: human-mouse chimeric anti-METH monoclonal antibody; mAb7F9 variable region joined to human IgG2κ constant domains (antibody, V domains shown)
VH: EIQLQQSGPELGKPGASVKVSCRASGFSFADYYIYWVKQSHGKSLELIGYIDPFNGGDTYNQIFKGKATLTVDKSSSTAFMYLNSLTSEDSAVYYCAAFRNPSFDFWGQGTTLTVSS
VL: QIVLIQSPPIMSASPGEKVTLTCSASSSVSSRYLYWYQQKPGSSPKLWIYGTSNLASGVPARFSGSGSGTSFSLTISSMEAEDAASYFCHQWSSFPFTFGSGTKLEIK
For B1, the Kd [2] was 6.9 nM, the “predicted t1/2λz in humans” value [3] was no more than 3 wk and the “decrease of METH clearance compared with mAb7F9” value ([4]; 150 mg/kg mAb dose) was “approximately 50%”. The “METH ClT” value ([4]; METH 1 mg/kg SC 24 h after mAb 15 mg/kg IV) was 13800 mL/day/kg, the “METH ClT” value ([4]; METH 1 mg/kg SC 24 h after mAb 150 mg/kg IV) was 926 mL/day/kg and the “decrease of METH Vdss compared with METH alone” value ([4]; ch-mAb7F9 15 mg/kg) was ~ 5 fold. For the same molecule, the “increase in METH t1/2λz compared with METH alone” value ([4]; ch-mAb7F9 15 mg/kg) was 2.1 fold, the “decrease of METH ClT compared with METH alone” value ([4]; ch-mAb7F9 15 mg/kg (low dose)) was 13 fold and the “decrease of METH Vdss compared with METH alone” value ([4]; ch-mAb7F9 150 mg/kg) was roughly 25 fold. The “increase in METH t1/2λz compared with METH alone” value ([4]; ch-mAb7F9 150 mg/kg) was 5.9 fold, the “decrease of METH ClT compared with METH alone” value ([4]; ch-mAb7F9 150 mg/kg (high dose)) was 196 fold and the elimination half-life ([5]; GLP rat toxicology study, samples for 56 d, results not shown) was 190 to 288 h. For the same molecule, the “no-observed-adverse-effect level, NOAEL” value ([5]; rat, single doses, GLP) was 400 mg/kg, the “average activity (capacity for binding METH per quantity of mAb)” value ([6]; first GMP-compliant lot, converted from ITC stoichiometry) was 1.96 μg METH bound per mg mAb and the Kd ([6]; read-out: KD (ITC, average), ITC, 37 °C, PBS pH 6.5) was 49 nM. For the same molecule, the tissue staining [7] was “the staining was cytoplasmic”, the “health changes (eating behavior, body weight)” value [8] was “no significant health changes” and the ClT [9, 11] was 6.9 mL/day/kg. For the same molecule, the Vdss [9, 11] was 0.1084 L/kg, the t1/2λz [9, 11] was 262 h and the ClT [9, 12] was 6.1 mL/day/kg. For the same molecule, the Vdss [9, 12] was 0.1151 L/kg, the t1/2λz [9, 12] was 314 h and the ClT [9, 13] was 6.5 mL/day/kg. It also gave a Vdss [9, 13] of 0.1083 L/kg, a t1/2λz [9, 13] of 276 h and a ClT [9, 14] of 7.6 mL/day/kg. For the same molecule, the Vdss [9, 14] was 0.1082 L/kg, the t1/2λz [9, 14] was 235 h and the “t1/2λz (range over groups)” value ([9]; rats, current studies, 15 and 150 mg/kg) was 240 to 312 h. The “on-off rates of METH binding” value [10] was “both reactions are fast”.
